Measurements: PubChem BioAssay
Active and inactive are the calls of the source.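 The calls were made as follows, unless noted: active = mean duplicate potentiation above the buffer control mean plus 5 SD of buffer wells; inactive = the rest.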

Assays:
[1] = thallium flux activation in parental CHO cells, counter-screen for KCNQ1 potentiator project (AID 493006;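 active = duplicate-averaged activation above buffer control mean plus 5 SD of those controls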;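 as to activation: fluorescence ratio of max minus min over baseline after K+ and Tl+ depolarization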); settings: parental CHO-K1 cells, FluxOR thallium flux, at 10 µM; stronger effect = higher value
Procedure, shortened: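 Material: parental CHO-K1 cells, FluxOR dye-loaded; Also added: Potassium/thallium depolarization pulse; Schedule: overnight 37 °C plating, 90 min dye, 20 min dark compound; Signal: kinetic FluxOR fluorescence, 10 s baseline, 110 s after stimulus.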

[2] = target: Potassium voltage-gated channel subfamily KQT member 1 (Homo sapiens) (UniProt P51787); test: KCNQ1 potassium channel potentiators, confirmation, FluxOR thallium flux, CHO cells, duplicates (AID 493007;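 active = potentiation averaged over duplicate wells exceeding buffer-only control mean by more than 3 SD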;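 as to outcome: cells depolarized by a potassium plus thallium sulfate stimulus after compound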); settings: KCNQ1 cell line, FluxOR thallium flux fluorescence, at 10 µM; stronger effect = higher value, % of reference activator effect, buffer zero
Sequence of Potassium voltage-gated channel subfamily KQT member 1 (Homo sapiens) (P51787 whole entry, looked up): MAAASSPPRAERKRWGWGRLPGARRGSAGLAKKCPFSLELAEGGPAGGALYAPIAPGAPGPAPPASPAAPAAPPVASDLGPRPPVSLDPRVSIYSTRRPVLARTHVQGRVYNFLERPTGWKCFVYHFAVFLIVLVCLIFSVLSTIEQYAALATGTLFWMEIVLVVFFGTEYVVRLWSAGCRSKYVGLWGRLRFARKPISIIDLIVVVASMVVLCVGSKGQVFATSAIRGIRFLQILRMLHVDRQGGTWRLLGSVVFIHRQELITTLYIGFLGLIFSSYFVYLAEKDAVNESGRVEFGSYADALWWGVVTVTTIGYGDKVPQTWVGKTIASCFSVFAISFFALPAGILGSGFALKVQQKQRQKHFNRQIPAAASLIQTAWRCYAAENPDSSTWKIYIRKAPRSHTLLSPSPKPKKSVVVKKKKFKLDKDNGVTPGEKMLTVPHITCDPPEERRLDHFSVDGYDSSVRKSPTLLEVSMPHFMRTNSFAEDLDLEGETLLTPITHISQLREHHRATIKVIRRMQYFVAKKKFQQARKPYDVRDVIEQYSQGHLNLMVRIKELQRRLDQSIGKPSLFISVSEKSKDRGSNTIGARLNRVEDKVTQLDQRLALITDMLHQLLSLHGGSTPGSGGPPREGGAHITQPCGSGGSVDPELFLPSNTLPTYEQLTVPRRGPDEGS
Procedure, shortened: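 System: KCNQ1-expressing CHO cell line; technique: kinetic thallium influx fluorescence with FluxOR dye, 10 s baseline, 110 s post-stimulus; timing: dye 90 min then compound 20 min, both at room temperature; controls: buffer-only wells as 0% and R-L3 activator as 100%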

[3] = target: Potassium voltage-gated channel subfamily KQT member 2 (Rattus norvegicus) (UniProt O88943); test: rat KCNQ2 channel potentiation, selectivity assay for KCNQ1 potentiator project, KCNQ2-CHO-K1 cells (AID 493009); settings: FluxOR thallium flux fluorescence, at 10 µM; stronger effect = higher value, scaled: buffer 0, activator control 100;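 also: assay conditions were tuned for KCNQ1 rather than KCNQ2 modulators; signal is max minus min fluorescence divided by baseline after thallium stimulus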
Sequence of Potassium voltage-gated channel subfamily KQT member 2 (Rattus norvegicus) (O88943 whole entry, looked up): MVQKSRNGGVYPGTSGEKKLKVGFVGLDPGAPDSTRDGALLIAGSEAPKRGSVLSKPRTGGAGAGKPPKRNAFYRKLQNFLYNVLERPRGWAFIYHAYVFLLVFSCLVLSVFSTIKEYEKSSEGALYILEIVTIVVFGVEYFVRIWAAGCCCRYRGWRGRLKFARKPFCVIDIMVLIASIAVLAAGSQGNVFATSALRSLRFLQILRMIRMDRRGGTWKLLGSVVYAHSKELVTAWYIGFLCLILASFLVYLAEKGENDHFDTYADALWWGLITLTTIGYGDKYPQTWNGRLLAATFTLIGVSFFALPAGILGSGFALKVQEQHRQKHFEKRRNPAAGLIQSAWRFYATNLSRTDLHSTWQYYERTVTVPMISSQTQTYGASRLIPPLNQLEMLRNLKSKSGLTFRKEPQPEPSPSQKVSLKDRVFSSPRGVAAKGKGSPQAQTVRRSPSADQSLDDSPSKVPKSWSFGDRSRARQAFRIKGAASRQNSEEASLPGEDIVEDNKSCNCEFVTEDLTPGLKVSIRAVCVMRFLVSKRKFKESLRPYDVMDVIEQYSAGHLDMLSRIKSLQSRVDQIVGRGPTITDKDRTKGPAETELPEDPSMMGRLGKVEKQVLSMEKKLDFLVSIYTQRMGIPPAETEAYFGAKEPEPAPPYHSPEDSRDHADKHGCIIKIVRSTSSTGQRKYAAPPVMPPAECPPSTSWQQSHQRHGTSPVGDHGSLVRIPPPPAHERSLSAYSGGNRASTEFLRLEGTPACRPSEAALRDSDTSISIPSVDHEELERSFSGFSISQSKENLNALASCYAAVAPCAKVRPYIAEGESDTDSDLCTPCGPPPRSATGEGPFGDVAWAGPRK

[4] = target: Potassium voltage-gated channel subfamily KQT member 1 (Homo sapiens) (UniProt P51787); test: KCNQ1 channel current potentiators, confirmation, orthogonal assay for KCNQ1 potentiator project, IonWorks patch clamp, KCNQ1-CHO cells (AID 493184;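 active = current rise at least 3 SD above the untreated control mean in each of two repeat wells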;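 as to current potentiation: percent change of the same well's current before compound addition so 0% = no change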); settings: automated patch clamp current, at 10 µM; stronger effect = higher value
Procedure, shortened: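 Test system: KCNQ1-expressing CHO cells. Medium: pH 7.4 external bath. Probe or stimulus: voltage step from -90 mV holding to +40 mV, 2,000 ms. Compound: 10 µM final, single point. Detection: automated perforated-patch electrophysiology. Read-out: percent current increase versus pre-compound level. Repeats: two replicates.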

Row | SMILES | activation [1] | potentiation [2] | potentiation [3] | outcome [4] | outcome [2] | outcome [1] | outcome [3] | current potentiation [4]
1 | CCC(C)c1ccccc1NC(=S)NC(=O)c1ccco1 (centres undefined) | 400% (active) | 114% (active) | 431% (active) | inactive | – | – | – | –
2 | O=C1c2ccccc2NC(c2ccc(Br)s2)N1O (centres undefined) | 282% (active) | 57% (active) | 252% (active) | inactive | – | – | – | –
3 | Cc1sc2nc(C(C)C)nc(SCC(=O)NCc3ccco3)c2c1C | 276% (active) | 85.5% (active) | 280% (active) | inactive | – | – | – | –
4 | COc1ccc(/C=N/NC(=O)c2[nH]nc3c2CCc2ccccc2-3)cc1OC | 240% (active) | 85% (active) | 228% (active) | inactive | – | – | – | –
5 | O=C(NN=C1c2ccccc2-c2ccccc21)c1cccc(Br)c1 | 196% (active) | 42.5% (active) | 154% (active) | inactive | – | – | – | –
6 | CC(C)Cn1c(=S)[nH]c2cc(Cl)ccc21 | 196% (active) | 70.5% (active) | 225% (active) | inactive | – | – | – | –
7 | CCN1C(=O)/C(=C/c2ccc(OCc3ccc(C(=O)O)cc3)c(Cl)c2)NC1=S | 136% (active) | – | 168% (active) | inactive | inactive | – | – | –
8 | CC1(C)CC(=O)C2=C(C1)N(c1cccc(Cl)c1)C(=O)NC2(C(F)(F)F)C(F)(F)F | – | 19.5% (active) | – | inactive | – | inactive | inactive | –
9 | CCOc1ccccc1NC(=O)CCC(=O)Nc1ccccc1OCC | – | – | – | inactive | inactive | inactive | inactive | –
10 | CCOC(=O)c1oc2c(CN3CCCCC3C)c(O)ccc2c(=O)c1-c1ccc(OC)c(OC)c1 (centres undefined) | – | – | – | inactive | inactive | inactive | inactive | –
11 | CN(CC(=O)Nc1ccc(F)c(F)c1F)C(=O)CC1OC(=O)c2ccccc21 (centres undefined) | – | – | – | inactive | inactive | inactive | inactive | –
12 | N#CC1(c2ccc(NC(=O)c3ccccc3F)cc2)CCCC1 | – | – | – | inactive | inactive | inactive | inactive | –
13 | COc1ccc(Cc2nnc(NC(=O)C3CC(=O)N(c4ccccc4)C3)s2)cc1OC (centres undefined) | – | – | – | inactive | inactive | inactive | inactive | –
14 | O=C(NNC(=S)NC(=O)c1sc2ccccc2c1Cl)c1ccc(Cl)cc1 | 320% (active) | 168% (active) | 319% (active) | inactive | – | – | – | –
15 | O=C(Nc1nnc(-c2ccc3c(c2)CCCC3)o1)c1ccccc1 | 266% (active) | 130% (active) | 400% (active) | inactive | – | – | – | –
16 | Cc1ccc(C(=O)CC(=O)c2cc(Cl)ccc2O)cc1 | 150% (active) | 42.5% (active) | 152% (active) | inactive | – | – | – | –
17 | COc1ccc(C(=O)NC(=S)NNC(=O)c2ccc3ccccc3n2)cc1 | – | 26% (active) | 160% (active) | inactive | – | inactive | – | –
18 | C=CCN(CC=C)C(=S)NC(=O)c1ccc([N+](=O)[O-])cc1 | 366% (active) | 137% (active) | 359% (active) | inactive | – | – | – | –
19 | O=C(NC(=S)N1CCc2ccccc21)c1ccccc1Cl | 443% (active) | 130% (active) | 416% (active) | inactive | – | – | – | –
20 | S=c1nc(SCc2ccccc2)[nH]c2ccccc12 | 458% (active) | 320% (active) | 500% (active) | inactive | – | – | – | –
21 | CCCCCC/C(C)=C1/SC(=S)NC1=O | 752% (active) | 264% (active) | 612% (active) | inactive | – | – | – | –

Row | SMILES | activation [1] | potentiation [2] | potentiation [3] | outcome [4] | outcome [2] | outcome [1] | outcome [3] | current potentiation [4]
22 | CCOC(=O)c1nnn(CC(=O)Nc2cc(Cl)ccc2C)c1C(=O)OCC | 164% (active) | 33% (active) | – | inactive | – | – | inactive | –
23 | O=C(Nc1ccccc1OC(F)F)c1ccc(F)cc1 | – | – | – | inactive | inactive | inactive | inactive | –
24 | O=C(NCc1ccccc1)C(=O)NCC1CCCN1S(=O)(=O)c1cccs1 (centres undefined) | – | – | – | inactive | inactive | inactive | inactive | –
25 | COc1ccccc1NC(=O)C(=O)NNC(=O)c1ccco1 | 240% (active) | 62.5% (active) | 210% (active) | inactive | – | – | – | –
26 | Oc1cccc2ccc(Nc3ccccn3)nc12 | – | – | – | inactive | inactive | inactive | inactive | –
27 | Cc1cccc(NC(=O)Nc2ccc(OCc3ccccc3)cc2)n1 | – | – | – | inactive | inactive | inactive | inactive | –
28 | O=C(c1cc(COc2ccc3ncccc3c2)on1)N1CCCC(O)C1 (centres undefined) | – | – | – | inactive | inactive | inactive | inactive | –
29 | CCOc1ccc2nc(/N=C/c3c(C)[nH]n(-c4ccc(C)cc4)c3=O)sc2c1 | 356% (active) | 120% (active) | 332% (active) | inactive | – | – | – | –
30 | C[C@@H](NC(=O)[C@@H]1Cc2ccccc2CN1)C(=O)NC1CCCC1 | – | – | – | inactive | inactive | inactive | inactive | –
31 | Cc1cc(C)n(/N=C/c2cc(Cl)cc(Cl)c2O)c(=O)c1 | – | – | – | inactive | inactive | inactive | inactive | –
32 | CC(C)CSC1=NSC2=NC(=O)/C(=C\c3cccs3)C(=N)N12 | – | – | – | inactive | inactive | inactive | inactive | –
33 | CCc1ccccc1NC(=O)C1CCN(C(=O)N2CCOc3ccccc32)CC1 | – | – | – | inactive | inactive | inactive | inactive | –
34 | O=c1c(O)c(-c2cccs2)oc2ccc(Cl)cc12 | 570% (active) | 128% (active) | 553% (active) | inactive | – | – | – | –
35 | O=C(NC(=S)Nc1ccc(C(F)(F)F)cc1)c1csnn1 | 590% (active) | 269% (active) | 555% (active) | inactive | – | – | – | –
36 | Cc1cc(C)cc(OCC(O)Cn2nc(C)cc2C)c1 (centres undefined) | – | – | – | inactive | inactive | inactive | inactive | –
37 | CCOC(=O)c1sc2nc(C)nc(SCC(=O)N(C)C3CCS(=O)(=O)C3)c2c1C (centres undefined) | – | 17.5% (active) | 142% (active) | inactive | – | inactive | – | –
38 | S=c1[nH]nc(-c2ccco2)n1/N=C/c1ccc(Cl)c(Cl)c1 | 512% (active) | 290% (active) | 145% (active) | inactive | – | – | – | –
39 | COc1cc(OC)cc(C(=O)Nc2nnc(SCC(=O)NCc3ccco3)s2)c1 | 150% (active) | 30% (active) | 158% (active) | inactive | – | – | – | –
40 | Cc1ccc(S(=O)(=O)NN2C(=O)/C(=C/c3cccc(F)c3)SC2=S)cc1 | 176% (active) | 20.5% (active) | 152% (active) | – | – | – | – | 37.3% (active)
41 | COc1ccc2c(c1)cc(C)c1nnc(SCC(=O)N3CCN(C(=O)c4ccco4)CC3)n12 | – | – | – | inactive | inactive | inactive | inactive | –
42 | CCN(CC)CC(O)Cn1c2ccccc2c2ccccc21 (centres undefined) | – | – | – | inactive | inactive | inactive | inactive | –

Row | SMILES | activation [1] | potentiation [2] | potentiation [3] | outcome [4] | outcome [2] | outcome [1] | outcome [3] | current potentiation [4]
43 | COc1ccc(S(=O)(=O)N2CCCC(C(=O)O)C2)cc1 (centres undefined) | – | – | – | inactive | inactive | inactive | inactive | –
44 | COc1ccc(NC(=S)NC(=O)c2ccc(Br)o2)cc1 | 146% (active) | 45.5% (active) | 195% (active) | inactive | – | – | – | –
45 | Cc1ccc(C(=O)O/N=C(\N)Cc2cccs2)c(Cl)c1 | – | – | – | inactive | inactive | inactive | inactive | –
46 | CN(Cc1nccs1)C(=O)c1ccc(OC2CCN(Cc3ccccn3)CC2)cc1 | – | – | – | inactive | inactive | inactive | inactive | –
47 | Cn1ccnc1SCC(=O)NC1CC1 | – | – | – | inactive | inactive | inactive | inactive | –
48 | CCCN(CCC)C(=S)NC(=O)c1ccc(Cl)cc1Cl | 470% (active) | 204% (active) | 448% (active) | inactive | – | – | – | –
49 | CC(C(=O)O)n1c2ccccc2c2cn[nH]c(=O)c21 (centres undefined) | – | – | – | inactive | inactive | inactive | inactive | –
50 | CCOc1ccccc1NC(=S)NC(=O)c1ccco1 | 172% (active) | 35% (active) | 184% (active) | inactive | – | – | – | –
51 | CCOc1ccc(S(=O)(=O)Nc2cc(OC)ccc2OC)cc1 | – | – | – | inactive | inactive | inactive | inactive | –
52 | C#CCOCCOCCOCCNc1nc(N2CCN(C(=O)C([C@@H](C)CC)n3cc(C(N)Cc4ccc(O)cc4)nn3)CC2)nc(N2CCN(C(=O)[C@H](CCC(=O)O)n3cc(C(N)CC(C)C)nn3)CC2)n1 (some centres undefined) | – | – | – | inactive | inactive | inactive | inactive | –
53 | CS(=O)(=O)N1CCN(c2ccccc2NC(=O)CSc2nnc(-c3ccco3)o2)CC1 | – | – | – | inactive | inactive | inactive | inactive | –
54 | CCCCN(CCCC)c1ccc(C(=O)c2ccccc2C(=O)O)c(O)c1 | 212% (active) | 51.5% (active) | 182% (active) | – | – | – | – | 15.1% (active)
55 | O=C(Nc1ccc(N2CCN(c3ccc(O)cc3)CC2)cc1)Oc1ccccc1 | – | – | – | inactive | inactive | inactive | inactive | –
56 | COc1ccc(-c2nc3ccc(C(=O)NCC(OC)OC)cc3nc2-c2ccc(OC)c(OC)c2)cc1OC | – | – | – | inactive | inactive | inactive | inactive | –
57 | Cc1sc2nc(CN3CCOCC3)[nH]c(=S)c2c1C | 312% (active) | 69.5% (active) | 292% (active) | inactive | – | – | – | –
58 | COc1ccc(C)cc1NC(=O)C(=O)NNC(=O)c1ccco1 | 377% (active) | 109% (active) | 363% (active) | inactive | – | – | – | –
59 | CCOc1ccc(N=Nc2ccc(O)c3ncccc23)cc1 | – | 17.5% (active) | – | inactive | – | inactive | inactive | –
60 | CC1(N2CCCCC2)CC2(O)C(=[N+]1[O-])CCC/C2=N\O (centres undefined) | – | – | – | inactive | inactive | inactive | inactive | –
61 | CCOC(=O)/C(C)=N/NC(=O)c1ccc([N+](=O)[O-])cc1 | 328% (active) | 157% (active) | 349% (active) | inactive | – | – | – | –
